Runt-CBFb FRET = inhibitors of RUNX1 Runt–CBFb binding, primary screen, biochemical, FRET, Cerulean-Runt, Venus-CBFb, uHTS. inhibition, % at 20 µM. Cerulean-Runt/Venus-CBFb FRET ratio 530/480, 1 h. actives 0.46% (n = 220,000). AID 1496, 2009;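 active means inhibition over about 50% at 20 µM in the single-dose screen, limit read from the data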;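 further: 0% = DMSO wells and 100% = excess unlabeled CBFb competitor control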
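Assay system: Cerulean-Runt domain fusion protein, energy donor; Signal: fluorescence energy transfer, 422 nm excitation, 530/480 nm emission; Timing: 1 h compound exposure, room temperature; Control set: unlabeled CBFb; Medium: Tris buffer pH 7.5 with salts and BSA; Compound: single test concentration of 20 µM, 1% DMSO final; Probe or stimulus: Venus-CBFb 100 nM.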
Runt-SMMHC FRET = inhibitors of RUNX1 Runt–CBFb-SMMHC binding, primary screen, biochemical, FRET, Cerulean-Runt, Venus-CBFb-SMMHC, uHTS; inhibition, % at 20 µM; actives 0.74% (n = 220,000); AID 1434, 2008; Runt-related transcription factor 1 (Homo sapiens) + Core-binding factor subunit beta …; Cerulean-Runt/Venus-CBFb-SMMHC FRET ratio 530/480, 1 h;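 active means mean inhibition across duplicate retests at 20 µM reaching about 50%, limit read from the data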;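 further: 0% = DMSO wells and 100% = wells with excess untagged CBFb-SMMHC; inhibitors lower the FRET ratio by blocking Runt binding to CBFb-SMMHC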
Hck-Nef inh = inhibitors of Nef-activated human Hck kinase, primary screen, biochemical, Z-Lyte FRET, 384-well, Hck-YEEI | inhibition, % at 20 µM | Recombinant Hck-YEEI plus Nef, Z-Lyte FRET kinase assay | Tyrosine-protein kinase HCK (Homo sapiens), P08631 | actives 0.68% (n = 220,000);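 active means Hck-Nef kinase inhibition above about 50%, limit read from the data; inactive means inhibition below that limit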;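 further: 0% = DMSO with Hck plus Nef and 100% = Hck alone without Nef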
Target sequence (P08631 whole entry, looked up): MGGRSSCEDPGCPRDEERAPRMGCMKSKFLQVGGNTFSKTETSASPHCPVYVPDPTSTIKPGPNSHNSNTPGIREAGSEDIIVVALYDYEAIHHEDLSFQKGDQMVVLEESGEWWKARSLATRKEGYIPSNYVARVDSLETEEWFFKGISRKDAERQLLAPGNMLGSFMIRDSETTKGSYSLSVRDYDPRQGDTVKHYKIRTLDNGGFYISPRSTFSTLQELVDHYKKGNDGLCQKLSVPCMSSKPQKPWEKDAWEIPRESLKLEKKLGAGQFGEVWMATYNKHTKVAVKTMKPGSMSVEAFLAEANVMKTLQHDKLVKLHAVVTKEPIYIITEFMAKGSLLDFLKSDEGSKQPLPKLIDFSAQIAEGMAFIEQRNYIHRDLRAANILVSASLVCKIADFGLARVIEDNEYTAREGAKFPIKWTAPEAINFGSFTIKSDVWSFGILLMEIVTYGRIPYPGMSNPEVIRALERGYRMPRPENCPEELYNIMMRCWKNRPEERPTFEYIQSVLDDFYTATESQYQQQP
RanGTP-Impb inh = inhibitors of RanGTP-importin-beta interaction, primary screen, biochemical, FRET, CFP-Ran, YFP-importin-beta, homogeneous. cell-free CFP-Ran/YFP-importin-beta FRET ratio. actives 1.1% (n = 300,000). inhibition, % (concentration not given with the values);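 active means more than half of the replicate wells show a fall in the fluorescence ratio signal beyond about 16%, limit read from the data, passing the limit was not always enough; inconclusive means exactly half of the replicate wells pass the set limit; inactive means fewer than half of replicates pass the limit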;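 further: 0% = DMSO wells and 100% = Ran loaded with GDP instead of GTP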
Hck-Nef confirm = retest of Hck:Nef kinase inhibitor hits, confirmation, biochemical, Z-Lyte FRET, 384-well, p-Tyr peptide counterscreen; shares compounds with Hck-Nef inh; Recombinant Hck-YEEI:Nef, Z-Lyte FRET kinase assay; calls only at 10 µM; actives 28% (n = 1,300); AID 463188, 2010;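 active means average inhibition of at least 50%, with Z-scores no higher than 3 in both the phospho-tyrosine peptide and fluorescence counterscreens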
* marks the source's active call; other numbers are inactive results; i = inactive; ? = inconclusive; . = not tested or not shown; + = active, no number. Shown are actives, neighbours in structure and some others; about 1.8% of the full set was active somewhere.

SMILES	Runt-CBFb FRET	Runt-SMMHC FRET	Hck-Nef inh	RanGTP-Impb inh	Hck-Nef confirm
COc1ccc(C(=O)Nc2ccccc2C(=O)NC(Cc2ccc(O)cc2)C(=O)NNC(=O)c2ccccc2Cl)cc1 (configuration not stated)	-1	-8	66*	-4	i
Cc1ccc(OCCC(=O)OC(C)C(=O)Nc2c(C)n(C)n(-c3ccccc3)c2=O)cc1 (configuration not stated)	.	.	.	2	.
COc1ccc(-c2nc3ncccc3o2)cc1NC(=O)c1ccco1	.	.	.	1	.
Cc1[nH]c2ccccc2c1/C=N/Nc1ccccn1	-2	0	65*	2	+
Cc1cc(C(=O)NNS(=O)(=O)c2ccc(C(C)(C)C)cc2)nn1C(C)(C)C	-1	-2	7	1	.
CSc1cc(-c2ccco2)oc1C(=O)c1ccco1	.	.	.	10	.
Cc1ccc(NC(=O)CCC(=O)N/N=C/c2coc3ccccc3c2=O)cc1	-4	-2	64*	?	+
CCOc1cc(N2CCOCC2)c(OCC)cc1NC(=O)c1ccc2ccccc2n1	2	-2	64*	-2	i
O=C1CCNc2cc3ccccc3cc21	16	75*	8	38*	.
CCOC(=O)c1nc(Nc2ccc(Nc3ccccc3)cc2)c2ccccc2n1	.	-3	94*	0	i
Cc1ccsc1C(=O)OCC(=O)N(C)c1c(N)n(Cc2ccccc2)c(=O)[nH]c1=O	.	.	.	0	.
Cc1ccccc1-n1c(=O)c2ccccc2n2nnnc12	-1	2	9	1	.
CC(C)n1cnc2c(Nc3ccc(F)c(Cl)c3)nc(NCCO)nc21	.	.	.	7	.
Cc1cc(O)c(C(=O)/C=C/c2cccc([N+](=O)[O-])c2)c(=O)o1	-4	-3	108*	-2	i
CCOC(=O)N1CC=C2C(C#N)=C(N)C(C#N)(C#N)[C@H](c3ccccc3OCC)[C@H]2C1	0	-1	6	3	.
COc1ccc(/C=N/Nc2ncnc3c2[nH]c2ccccc23)c(OC)c1OC	0	10	5	3	.
COc1ccccc1/C=C/C=N/NC(=O)c1cc(-c2ccco2)[nH]n1	24	4	59*	-4	i
COCCCNC(=O)C(C)N1c2cccc3cccc(c23)S1(=O)=O (configuration not stated)	.	.	.	-2	.
Cc1ccc(NC2CCCN(C(=O)CN3C(=O)CSC3=O)C2)cc1C (configuration not stated)	.	.	.	0	.
COc1nc(Nc2nc3ccccc3c(=O)[nH]2)nc2ccc(C)cc12	-3	1	75*	-2	i
CC(=O)Nc1sc(N/N=C/c2ccccc2)nc1-c1ccc(C)cc1	6	-3	69*	3	i
Cc1cc2sc3ccccc3c(=O)c2c(C)c1O	-23	-73	35	?	.
CN(CCOc1ccccc1)C(=O)c1cc([N+](=O)[O-])cc([N+](=O)[O-])c1	-1	-1	23	-3	.
C/C(=C/CCC(C)[C@H]1CC[C@@]2(C)C3=C(CC[C@]12C)[C@@]1(C)CCC(=O)C(C)(C)[C@@H]1CC3)C(=O)O (some centres not stated)	-33	-28	100*	1	+
CC(/C=C1\SC(=S)N(NS(=O)(=O)c2ccc(C)cc2)C1=O)=C\c1ccccc1	-6	-5	99*	0	+
SMILES	Runt-CBFb FRET	Runt-SMMHC FRET	Hck-Nef inh	RanGTP-Impb inh	Hck-Nef confirm
Cc1cc(C)c(C)c(OC(=O)c2sc(Cl)nc2C)c1	-1	-5	1	3	.
Cc1ccc(C2C=C(c3ccccc3)Nc3ncnn32)cc1 (configuration not stated)	.	.	.	-21	.
Cc1cc2c(c(=O)n1CCN(C)C)C(c1ccncc1)C(C#N)=C(N)O2 (configuration not stated)	0	-2	15	-2	.
Cc1cccc(OCC(=O)Nc2cc(NC(=O)COc3cccc(C)c3)cc(C(=O)O)c2)c1	.	.	.	5	.
COc1ccc(C(=O)Nc2ccc(O)c3c(=O)cc(-c4cccc(Cl)c4)oc23)cc1	1	1	83*	1	i
COC(C)(C)c1cc(C(C)(C)C)nc(N)n1	-2	-3	102*	2	i
O=C(O)CNC(=O)/C(=C\c1cccc([N+](=O)[O-])c1)NC(=O)c1ccco1	6	-2	19	1	.
O=C1NN(c2ccccc2)C(=O)/C1=C/c1ccc(-c2ccc(C(=O)O)cc2)o1	.	.	.	5	.
COc1ccc(NC(=O)c2cc3c(=O)n(C)c4ccccc4c3n2C)cc1Cl	-3	2	61*	2	i
O=C(Cc1csc(N2CCOCC2)n1)N/N=C/c1ccc(O)c(O)c1O	46	26	66*	3	i
Cn1c2ccccc2c(=O)c2c(=O)n(Cc3ccco3)c(-c3ccc(C(C)(C)C)cc3)nc21	2	4	55*	2	i
CCC(CC)c1ncc[nH]1	0	-1	27	2	.
CCC(C)Nc1nc(N)c([N+](=O)[O-])c(Nc2cc(OC)ccc2OC)n1 (configuration not stated)	-3	-2	52*	2	i
CN(C)C(=O)COc1ccc(S(=O)(=O)c2ccc(OCC(=O)N(C)C)cc2)cc1	.	.	.	-4	.
COc1cccc(/C=N/Nc2ncnc3c2[nH]c2ccc(C)cc23)c1OC	-12	-7	66*	7	i
COCc1cc(C)nc(N/N=C/c2ccc(-c3ccc(Cl)cc3[N+](=O)[O-])o2)c1C#N	4	-8	171*	-7	+
Cc1c2c(n3c(nc4ccccc43)c1C#N)N(CCN(C)C)CC2	19	91*	55*	-2	i
Cc1ccc(-c2[nH]ncc2/C=N/n2c(C)nc3ccccc3c2=O)cc1	-2	-1	60*	0	i
COc1ccccc1N1C(=N)S/C(=C\c2ccc(-c3ccccc3C(=O)O)o2)C1=O	-14	-90	60*	-9	+
O=S(=O)(Nc1c(S(=O)(=O)c2ccccc2)c2nc3ccccc3nc2n1C1CCCCC1)c1ccccc1	4	11	53*	6	.
COc1ccc2sc3ccccc3c(=O)c2c1	10	-20	15	95*	.
O=C(C1CC(=O)N(c2ccc(Cl)cc2)C1)N1CCOCC1 (configuration not stated)	.	.	.	-5	.
CC1(C)C(C#N)=C(N)Oc2c1c(=O)oc1ccccc21	-1	-3	2	4	.
O=C(Oc1ccc(-c2cnc3ccccc3n2)cc1)c1cc([N+](=O)[O-])ccc1Cl	1	-6	53*	3	+
CCC(=O)c1c(CC)c2n3c1CC[C@H]3CCC2	.	.	.	2	.
CC(=O)c1sc2nc(CSc3nnnn3-c3ccccc3)[nH]c(=O)c2c1C	-11	-43	53*	1	+
CCOc1cc(N2CCOCC2)c(OCC)cc1NC(=O)c1ccccc1C	0	0	8	0	.
